Two compounds from ChEMBL document CHEMBL5712087, “Targeting bromodomain-containing protein 4 (BRD4) inhibits MYC expression in colorectal cancer cells” (Neoplasia, 2019) can be followed below.

Structures are written as SMILES. Activity calls are given as the source filed them. The rule behind the calls is not given here.

Test [1] has as its system HCT-116. Put plainly: Inhibition of colony formation in human HCT-116 p53-/- cells at 5 to 10 uM by crystal violet staining analysis. In kind it is functional, cell-based. Particulars: dose 5-10 µM. The essentials:
(§1)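 Cells (1-2x10^3) were plated in six-well plates and, after 48 h, exposed to the PROTAC at the stated concentrations for 3–5 days. Plates were then methanol-fixed and stained with crystal violet. Culture was at 37 °C, 5% CO2, with 10% FCS. Media were RPMI 1640 (Caco2, COLO320, DLD1, LS174t), McCoy's (HCT116, HT29) or DMEM/HamsF12 (SW480). Experiments were done ≥3 times.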

The subject of a further test is COLO 320. Put plainly: Inhibition of colony formation in human COLO 320 cells at 5 to 10 uM by crystal violet staining analysis. In kind it is functional, cell-based. Particulars: dose 5-10 µM. In short, it runs like this: as §1
Test [2] addresses T1, von Hippel-Lindau disease tumor suppressor/Bromodomain-containing protein 4 (Homo sapiens) (UniProt O60885+P40337). Put plainly: PROTAC activity at BRD4/VHL E3 ligase in human LS174T dbet1 resistant cells assessed as MYC mRNA level at 500 to 1000 nM for 24 hrs by RT-qPCR analysis. In kind it is cell-based. The note with it: dose 500-1000 nM. The essentials:
(§2)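 Resistant LS174t cells were derived by four months' exposure to rising dBET1 concentrations, with outgrowing cells expanded. Resistant and parental cells were then treated and analysed for BRD4 and MYC protein by western blot (GAPDH/β-actin control) and for MYC mRNA by qPCR normalised to PPIA/ACTB (ΔΔCq).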
(In qPCR the cycle at which signal appears reflects the starting amount.)

The test system of test [3] is HCT-116. Put plainly: Inhibition of colony formation in human HCT-116 p53+/+ cells at 5 to 10 uM by crystal violet staining analysis. In kind it is functional, cell-based. The note with it: dose 5-10 µM. In short, it runs like this:
as §1

Another test deals with Caco-2. Kind of test: Inhibition of colony formation in human Caco-2 cells at 5 to 10 uM by crystal violet staining analysis. In kind it is functional, cell-based. Particulars: dose 5-10 µM. In short, it runs like this:
as §1

The next test relates to DLD-1. Kind of test: Inhibition of colony formation in human DLD-1 cells at 5 to 10 uM by crystal violet staining analysis. In kind it is functional, cell-based. The note with it: dose 5-10 µM. The essentials:
as §1

The target in test [4] is T1, von Hippel-Lindau disease tumor suppressor/Bromodomain-containing protein 4 (Homo sapiens). Put plainly: PROTAC activity at BRD4/VHL E3 ligase in human LS174T dbet1 resistant cells assessed as BRD4 protein degradation at 500 to 1000 nM for 24 hrs by Western blot analysis. In kind it is cell-based. Particulars: dose 500-1000 nM. In short, it runs like this: as §2
A further test deals with HT-29. Put plainly: Inhibition of colony formation in human HT-29 cells at 5 to 10 uM by crystal violet staining analysis. In kind it is functional, cell-based. The note with it: dose 5-10 µM. In short, it runs like this:
as §1

The subject of test [5] is LS174T. Kind of test: Inhibition of colony formation in human LS174T cells at 5 to 10 uM by crystal violet staining analysis. In kind it is functional, cell-based. The note with it: dose 5-10 µM. The essentials: as §1
Test [6] deals with T1, von Hippel-Lindau disease tumor suppressor/Bromodomain-containing protein 4 (Homo sapiens). Put plainly: PROTAC activity at BRD4/VHL E3 ligase in human DLD-1 cells assessed as decrease in MYC protein expression at 5 to 10 uM for 24 hrs by Western blot analysis. The note with it: dose 5-10 µM. In kind it is cell-based. In short, it runs like this:
(§3)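 Eight CRC lines exposed 24 h to PROTAC at 5 or 10 µM (stocks 2 mM in DMSO, diluted in PBS or medium). Lysis in RIPA with protease/phosphatase inhibitors and 2.5 mmol/l DTT; 15 µg protein on 10% SDS-PAGE, semi-dry transfer to nitrocellulose. Anti-BRD4 or anti-MYC at 1:1,000 overnight at 4 °C; GAPDH or β-actin loading control; chemiluminescence.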
(In western blotting, separated proteins are transferred to a membrane and probed.)

The subject of test [7] is LS174T. Kind of test: Inhibition of colony formation in human LS174T cells for 3 days by crystal violet staining analysis. In kind it is functional, cell-based. The note with it: time 3.0 day. In short, it runs like this: as §1
The target in test [8] is T1, von Hippel-Lindau disease tumor suppressor/Bromodomain-containing protein 4 (Homo sapiens). Put plainly: PROTAC activity at BRD4/VHL E3 ligase in human LS174T cells assessed as decrease in BRD4 protein degradation at 5 to 10 uM for 24 hrs by Western blot analysis. The note with it: dose 5-10 µM. In kind it is cell-based. The essentials: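 Eight CRC lines, including LS174t (RPMI 1640) and SW480 (DMEM/HamsF12), all with 10% FCS, were treated with PROTAC at 5 and 10 µM. BRD4 and MYC proteins were detected by immunoblot (RIPA lysate, 15 µg, 10% gel, primary 1:1,000 overnight at 4 °C), with GAPDH/β-actin as loading control.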

The next test relates to SW480. Kind of test: Inhibition of colony formation in human SW480 cells at 5 to 10 uM by crystal violet staining analysis. In kind it is functional, cell-based. Particulars: dose 5-10 µM. The essentials: as §1
Test [9] concerns the target T2, Protein cereblon/Bromodomain-containing protein 4 (Homo sapiens) (UniProt O60885+Q96SW2). Put plainly: PROTAC activity at BRD4/Cereblon in human DLD-1 cells assessed as decrease in BRD4 protein degradation at 5 to 10 uM for 24 hrs by Western blot analysis. In kind it is cell-based. Particulars: dose 5-10 µM. In short, it runs like this:
as §3

In test [10] the target is T2, Protein cereblon/Bromodomain-containing protein 4 (Homo sapiens). Put plainly: PROTAC activity at BRD4/Cereblon in human LS174T cells assessed as BRD4 protein degradation at 100 to 500 nM pretreated with proteasome inhibitor MG132 for 4 hrs by Western blot analysis. The note with it: dose 100-500 nM. In kind it is cell-based. In short, it runs like this:
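LS174t cells pre-incubated 4 h with proteasome inhibitor MG132 (10 mM DMSO stock) before PROTAC exposure. BRD4 read by immunoblot: 15 µg lysate, 10% SDS-PAGE, anti-BRD4 1:1,000 overnight at 4 °C, GAPDH/β-actin loading control.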

Test [11] has the same target. Kind of test: PROTAC activity at BRD4/Cereblon in human LS174T cells assessed as BRD4 mRNA level at 500 to 1000 nM for 24 hrs by RT-qPCR analysis. In kind it is cell-based. The note with it: dose 500-1000 nM. The essentials: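 Total RNA from 10^6 cells after 24 h treatment, Trizol-extracted and integrity-checked. 0.7 µg reverse transcribed, then SYBR-type qPCR: 95 °C 5 min, 40 cycles of 95 °C 15 s/60 °C 60 s. Melting curves checked. MYC or BRD4 normalised to PPIA and ACTB by ΔΔCq. At least three experiments; means ± SD.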

The target is the same in test [12]. Put plainly: PROTAC activity at BRD4/Cereblon in human SW480 cells assessed as decrease in BRD4 protein degradation at 5 to 10 uM for 24 hrs by Western blot analysis. In kind it is cell-based. Particulars: dose 5-10 µM. In short, it runs like this: as §3
For test [13] the target is unchanged. Kind of test: PROTAC activity at BRD4/Cereblon in human COLO 320 cells assessed as decrease in BRD4 protein degradation at 5 to 10 uM for 24 hrs by Western blot analysis. In kind it is cell-based. The note with it: dose 5-10 µM. In short, it runs like this:
as §3

Test [14] shares this target. Put plainly: PROTAC activity at BRD4/Cereblon in human LS174T cells assessed as decrease in MYC protein expression at 5 to 10 uM for 24 hrs by Western blot analysis. In kind it is cell-based. The note with it: dose 5-10 µM. In short, it runs like this: as §3
The target is the same in test [15]. Put plainly: PROTAC activity at BRD4/Cereblon in human HT-29 cells assessed as decrease in BRD4 protein degradation at 5 to 10 uM for 24 hrs by Western blot analysis. In kind it is cell-based. The note with it: dose 5-10 µM. The essentials:
as §3

For test [16] the target is unchanged. Kind of test: PROTAC activity at BRD4/Cereblon in human Caco-2 cells assessed as decrease in MYC protein expression at 5 to 10 uM for 24 hrs by Western blot analysis. In kind it is cell-based. The note with it: dose 5-10 µM. In short, it runs like this: as §3
Test [17] has the same target. Put plainly: PROTAC activity at BRD4/Cereblon in human Caco-2 cells assessed as decrease in BRD4 protein degradation at 5 to 10 uM for 24 hrs by Western blot analysis. In kind it is cell-based. Particulars: dose 5-10 µM. In short, it runs like this: as §3
The target is the same in test [18]. Kind of test: PROTAC activity at BRD4/Cereblon in human HCT116 p53-/- cells assessed as decrease in MYC protein expression at 5 to 10 uM for 24 hrs by Western blot analysis. In kind it is cell-based. Particulars: HCT-116, dose 5-10 µM. The essentials:
as §3

The target is the same in test [19]. Put plainly: PROTAC activity at BRD4/Cereblon in human HCT116 p53-/- cells assessed as decrease in BRD4 protein degradation at 5 to 10 uM for 24 hrs by Western blot analysis. In kind it is cell-based. Particulars: HCT-116, dose 5-10 µM. The essentials:
as §3

T1 sequence (P40337 whole entry, looked up, other chains not shown): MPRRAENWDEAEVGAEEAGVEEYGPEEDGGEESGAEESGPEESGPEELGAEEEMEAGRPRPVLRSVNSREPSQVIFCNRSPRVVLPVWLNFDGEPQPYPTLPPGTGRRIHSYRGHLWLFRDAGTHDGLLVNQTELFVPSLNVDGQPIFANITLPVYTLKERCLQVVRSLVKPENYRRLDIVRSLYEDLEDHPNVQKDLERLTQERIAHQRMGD
T2 sequence (Q96SW2 whole entry, looked up, other chains not shown): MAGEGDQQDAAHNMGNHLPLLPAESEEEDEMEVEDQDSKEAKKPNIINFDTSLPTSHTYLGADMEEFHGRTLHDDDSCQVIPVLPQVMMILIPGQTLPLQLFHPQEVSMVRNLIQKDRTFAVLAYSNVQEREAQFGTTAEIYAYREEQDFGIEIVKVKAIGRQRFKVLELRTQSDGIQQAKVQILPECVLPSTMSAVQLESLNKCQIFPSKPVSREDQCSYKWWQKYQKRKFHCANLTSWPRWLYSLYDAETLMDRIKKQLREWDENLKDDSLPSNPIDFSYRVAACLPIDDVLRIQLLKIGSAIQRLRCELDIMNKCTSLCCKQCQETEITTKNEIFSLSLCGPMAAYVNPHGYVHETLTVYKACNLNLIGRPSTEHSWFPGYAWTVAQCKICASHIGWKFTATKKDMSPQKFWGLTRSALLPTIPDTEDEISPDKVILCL

For `Cc1ncsc1-c1ccc(CNC(=O)[C@@H]2C[C@@H](O)CN2C(=O)[C@@H](NC(=O)COCCOCCOCCNC(=O)C[C@@H]2N=C(c3ccc(Cl)cc3)c3c(sc(C)c3C)-n3c(C)nnc32)C(C)(C)C)cc1`, the inhibition result with HCT-116 [1], in the test on COLO 320, in the test on HCT-116 [3], in the test with Caco-2, in the test with DLD-1 and with HT-29 was “Active” in each case. The inhibition result in the test with LS174T [5] and in the test with SW480 was “Active” throughout. Further, the outcome in [2], in test [4] and in [8] was Active. Further, the outcome in test [6] was inactive. Further, the inhibition result in the test on LS174T [7] was “Dose-Dependent Effect”.
On to `Cc1sc2c(c1C)C(c1ccc(Cl)cc1)=N[C@@H](CC(=O)NCCCCNC(=O)COc1cccc3c1C(=O)N(C1CCC(=O)NC1=O)C3=O)c1nnc(C)n1-2` (stereo partly drawn), for which the inhibition entry with HCT-116 [1], with COLO 320, in the test on HCT-116 [3], in the test on Caco-2, with DLD-1 and in the test with HT-29 was “Active” each time. For the same compound, the inhibition entry in the test with LS174T [5] and in the test with SW480 was “Active” in each case. The result in test [9], in test [13], in test [14], in [15], in test [16] and in test [17] was Active. Also, the outcome in test [18] and in [19] was Active. The outcome in [10], in test [11] and in [12] was inactive. Moreover, in the test with LS174T [7], the inhibition entry was “Dose-Dependent Effect”.
